Data published in ChEMBL document CHEMBL2150952 (J Med Chem, 2011).
Activity calls are given as the source filed them. The rule behind the calls is not given here.

How the values were obtained:
[1] = tested on: Mus musculus; assay: Antidiabetic activity in diet-induced obese C57BL6 mouse assessed as reduction in liver steatosis at 20 to 60 mg/kg, po BID measured on day 28; type: functional, organism-based
Summary of the method: (§1)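 eDIO mice (high fat diet for at least 18 weeks) were dosed orally bid for 28 days, with n = 8–10/group. At termination, livers were collected for histological steatosis assessment and triglyceride measurement.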

[2] = tested on: Mus musculus; assay: Antidiabetic activity in po dosed diet-induced obese fasted C57BL6 mouse assessed as increase in glucose clearance administered 1 hr before glucose challenge measured 12 hrs thereafter by OGTT; type: functional; conditions: in the assay text read “2 hrs” for “12 hrs”
Summary of the method: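 Male C57/Bl6 mice were kept on a high fat diet for at least 14 weeks from 6 weeks of age, then fasted 16 h. Compound was given orally 1 h before a 2 g/kg oral glucose load.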

[3] = tested on: Mus musculus; assay: Antidiabetic activity in diet-induced obese C57BL6 mouse assessed as reduction in liver triglyceride level at 60 mg/kg, po BID; type: functional, organism-based; parameters: dose 60 mg/kg; summary of the method: as §1
[4] = tested on: Mus musculus; assay: Antidiabetic activity in diet-induced obese C57BL6 mouse assessed as reduction in liver triglyceride level at 20 mg/kg, po BID; type: functional, organism-based; parameters: dose 20 mg/kg; summary of the method: as §1
[5] = tested on: HepG2; assay: Ratio IC50 for SCD-1 activity in organic anion transporting polypeptides-deficient human HepG2 cells to IC50 for SCD-1 activity in Sprague-Dawley rat Hepatocytes expressing organic anion transporting polypeptides; type: cell-based
Summary of the method: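 Cellular SCD IC50s measured in human HepG2 cells (lacking active OATPs) and in rat hepatocytes (active OATPs). Hepatocytes preincubated with compound for 15 min at 37 °C, then given 14C-stearic acid (final 0.5 μCi/ml) for 1 h with shaking. Lipids hydrolysed in 2N NaOH at 75 °C, acidified and extracted. Radiolabelled oleic and stearic acid resolved by HPLC with flow scintillation detection. Mean of at least n = 3. HepG2 IC50 divided by hepatocyte IC50.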

[6] = molecular target: T1, Stearoyl-CoA desaturase (Homo sapiens, UniProt O00767); assay: Inhibition of SCD-1 activity in organic anion transporting polypeptides-deficient human HepG2 cells assessed as reduction in [I-14C] stearoyl CoA desaturation by scintillation counting; type: cell-based
T1 sequence (O00767 whole entry): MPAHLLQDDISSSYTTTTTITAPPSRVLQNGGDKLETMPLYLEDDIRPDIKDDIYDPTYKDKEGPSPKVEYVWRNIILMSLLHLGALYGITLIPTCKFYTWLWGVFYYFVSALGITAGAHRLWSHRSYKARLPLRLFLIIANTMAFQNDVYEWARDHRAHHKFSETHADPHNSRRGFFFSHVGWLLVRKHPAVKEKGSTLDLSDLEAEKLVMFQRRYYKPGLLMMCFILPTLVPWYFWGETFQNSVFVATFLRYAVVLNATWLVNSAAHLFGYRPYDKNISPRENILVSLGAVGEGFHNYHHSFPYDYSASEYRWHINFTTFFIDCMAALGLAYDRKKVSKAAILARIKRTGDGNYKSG

[7] = molecular target: T2, Acyl-CoA desaturase 1 (Rattus norvegicus, UniProt P07308); assay: Inhibition of SCD-1 activity in Sprague-Dawley rat microsome assessed as reduction in [I-14C] stearoyl CoA desaturation by scintillation counting; type: microsomes
T2 sequence (P07308 whole entry): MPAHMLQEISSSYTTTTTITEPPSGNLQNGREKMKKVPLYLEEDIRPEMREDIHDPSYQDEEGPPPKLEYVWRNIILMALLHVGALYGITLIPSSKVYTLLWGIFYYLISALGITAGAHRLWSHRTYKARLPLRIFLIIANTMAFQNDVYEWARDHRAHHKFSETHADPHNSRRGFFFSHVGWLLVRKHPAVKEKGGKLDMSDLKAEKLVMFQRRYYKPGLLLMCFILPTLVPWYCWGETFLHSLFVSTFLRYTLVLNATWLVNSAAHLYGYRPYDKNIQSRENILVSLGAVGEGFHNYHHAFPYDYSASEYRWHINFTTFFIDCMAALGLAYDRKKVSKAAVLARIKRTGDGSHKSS

[8] = tested on: Liver; assay: Ratio drug uptake in liver to harderian gland of C57BL6 mouse at 10 mg/kg, po measured 6 hrs post dose; type: ADME, organism-based; parameters: dose 10 mg/kg, route oral; conditions: in vivo
Summary of the method: (§2)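 Single oral dose of 10 mg/kg in 0.5% methylcellulose to fed C57BL6 mice (n = 2). Animals sacrificed 6 h post dose. Plasma, liver, skin and Harderian gland collected. Tissues homogenized in MeCN/water with internal standard and drug quantified by LC-MS against a standard curve made in blank plasma. Concentration ratio calculated.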

[9] = molecular target: T2, Acyl-CoA desaturase 1; assay: Inhibition of SCD-1 activity in Sprague-Dawley rat Hepatocytes expressing organic anion transporting polypeptides assessed as reduction in [I-14C] […] desaturation by scintillation counting; type: cell-based, Hepatocyte
Summary of the method: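 Rat hepatocytes (4 × 10^6 cells/mL) were preincubated with compound for 15 min at 37 °C/5% CO2. 14C-stearic acid (final 0.5 μCi/mL) was then added for 1 h with shaking. Cells were washed, hydrolyzed in 2N NaOH at 75 °C for 1 h, acidified and extracted. Radiolabeled oleic and stearic acids were quantified by HPLC with flow scintillation detection. Mean of at least n = 3.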

[10] = tested on: Mus musculus; assay: Toxicity in diet-induced obese C57BL6 mouse assessed as reduction in food intake at 1 to 5 mg/kg, po QD; type: organism-based; parameters: dose 1-5 mg/kg, route oral; conditions: in vivo
Summary of the method: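 Obese male C57/Bl6 mice after at least 18 weeks of high fat diet and a 7-day vehicle run-in, randomized by body weight. Dosed orally at 1 or 5 mg/kg qd for 28 days (n = 8–10/group). Food consumption monitored twice weekly.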

[11] = tested on: Mus musculus; assay: Inhibition of SCD activity in harderian gland of diet-induced obese C57BL6 mouse assessed as reduction in desaturation induces at 5 mg/kg, po QD; type: functional
[12] = tested on: Mus musculus; assay: Toxicity in diet-induced obese C57BL6 mouse assessed as adverse effect in eye at 1 to 5 mg/kg, po QD; type: organism-based; parameters: dose 1-5 mg/kg, route oral; conditions: in vivo
[13] = tested on: Mus musculus; assay: Inhibition of SCD activity in skin of diet-induced obese C57BL6 mouse assessed as reduction in desaturation induces at 5 mg/kg, po QD; type: functional
[14] = tested on: Mus musculus; assay: Antidiabetic activity in diet-induced obese C57BL6 mouse assessed as reduction in body weight gain at 1 mg/kg, po QD; type: functional; parameters: scale not given: the % may be the effect or the level left
Summary of the method: (§3)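 Male C57/Bl6 mice were fed a high fat diet for at least 18 weeks from 6 weeks of age, then given vehicle (1% methocel, bid) for 7 days and randomized by body weight. Oral dosing (qd or bid) ran for 28 days, with n = 8–10/group. Body weight, food intake and skin/eye scores were recorded twice weekly.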

[15] = Drug level in harderian gland of diet-induced obese C57BL6 mouse at 5 mg/kg, po QD; type: ADME, organism-based; parameters: dose 5 mg/kg, route oral; conditions: in vivo, read-out: Drug uptake
Summary of the method: (§4)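 eDIO mice were dosed orally for 4 weeks, either 20 mg/kg bid or 5 mg/kg qd. Liver, Harderian gland and skin were taken at trough at study termination, and compound concentration was measured by LC-MS.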

[16] = tested on: Mus musculus; assay: Antidiabetic activity in po dosed diet-induced obese C57BL6 mouse assessed as reduction in body weight gain; type: functional, organism-based; summary of the method: as §3
[17] = tested on: Mus musculus; assay: Inhibition of SCD activity in liver of diet-induced obese C57BL6 mouse assessed as reduction in desaturation induces at 30 mg/kg, po BID; type: functional, organism-based; parameters: dose 30 mg/kg
[18] = tested on: Mus musculus; assay: Toxicity in diet-induced obese C57BL6 mouse assessed as adverse effect in skin at 1 to 5 mg/kg, po QD; type: organism-based; parameters: dose 1-5 mg/kg, route oral; conditions: in vivo
[19] = Ratio drug uptake in liver to plasma of C57BL6 mouse at 10 mg/kg, po measured 6 hrs post dose; type: ADME, organism-based; parameters: dose 10 mg/kg, route oral; conditions: liver and plasma; summary of the method: as §2
[20] = Volume of distribution in fasted C57BL6 mouse at 2 mg/kg, iv and 10 mg/kg, po by LC-MS-MS analysis; type: ADME, organism-based; conditions: in vivo
Summary of the method: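 Fasted male C57BL6 mice given 2 mg/kg IV and 10 mg/kg PO. Plasma drug levels measured by LC-MS/MS, mean of n = 3 animals, and PK parameters derived from these.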

[21] = tested on: Mus musculus; assay: Antidiabetic activity in diet-induced obese C57BL6 mouse assessed as reduction in body weight gain at 5 mg/kg, po QD; type: functional; parameters: scale not given: the % may be the effect or the level left; summary of the method: as §3
[22] = tested on: Mus musculus; assay: Antidiabetic activity in diet-induced obese C57BL6 mouse assessed as reduction in glucose AUC at 1 to 10 mg/kg, po administered 1 hr before oral glucose administration measured 2 hrs thereafter; type: functional; conditions: dose mg/kg 1-10
[23] = Cmax in plasma of fasted C57BL6 mouse at 2 mg/kg, iv and 10 mg/kg, po by LC-MS-MS analysis; type: ADME, organism-based
Summary of the method: (§5)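 Fasted male C57BL6 mice received 2 mg/kg IV and 10 mg/kg PO. For the reference compound, IV was given as a solution in 60% PEG-200 and PO as a suspension in 1% methocel. Plasma levels were measured by LC-MS/MS. Values are the mean of n = 3 animals.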

[24] = tested on: Mus musculus; assay: Inhibition of SCD activity in liver of diet-induced obese C57BL6 mouse assessed as reduction in desaturation induces at 5 mg/kg, po QD; type: functional
[25] = AUC in plasma of fasted C57BL6 mouse at 2 mg/kg, iv and 10 mg/kg, po by LC-MS-MS analysis; type: ADME, organism-based; summary of the method: as §5
[26] = Clearance in fasted C57BL6 mouse at 2 mg/kg, iv and 10 mg/kg, po by LC-MS-MS analysis; type: ADME, organism-based; conditions: in vivo; summary of the method: as §5
[27] = tested on: Liver; assay: Drug level in liver of diet-induced obese C57BL6 mouse at 5 mg/kg, po QD; type: ADME, organism-based; parameters: dose 5 mg/kg, route oral; conditions: in vivo, read-out: Drug uptake; summary of the method: as §4
[28] = tested on: Mus musculus; assay: Antidiabetic activity in diet-induced obese C57BL6 mouse assessed as reduction in glucose AUC at 1 to 15 mg/kg, po administered 1 hr before oral glucose administration measured 2 hrs thereafter; type: functional; conditions: dose mg/kg 1-15
[29] = tested on: Zone of skin; assay: Drug level in skin of diet-induced obese C57BL6 mouse at 5 mg/kg, po QD; type: ADME, organism-based; parameters: dose 5 mg/kg, route oral; conditions: in vivo, read-out: Drug uptake; summary of the method: as §4
[30] = tested on: Mus musculus; assay: Antidiabetic activity in diet-induced obese C57BL6 mouse assessed as reduction in glucose AUC at 1 to 3 mg/kg, po administered 1 hr before oral glucose administration measured 2 hrs thereafter; type: functional; conditions: dose mg/kg 1-3

## O=C(O)Cn1nnc(-c2cc(N3CCC(Oc4cc(F)ccc4Br)CC3)no2)n1
[1]
  Activity: Active
[2]
  Activity: Dose-dependent effect
[3]
  Activity: inactive
[4]
  Activity: Active

## Fc1ccc(Br)c(OC2CCN(c3nnc(-c4nn[nH]n4)s3)CC2)c1
[5]
  Ratio IC50: 4
[6]
  IC50: 12600 nM
[7]
  IC50: 34 nM
[8]
  Ratio: 26
[9]
  IC50: 3070 nM

## Cc1nnc(-c2ccc(N3CCC(Oc4ccccc4C(F)(F)F)CC3)nn2)s1
[10]
  Activity: Non-toxic
[5]
  Ratio IC50: 0.14
[11]
  inhibition in vivo at 5 mg/kg: 92%
[12]
  Activity: Toxic
[13]
  inhibition in vivo at 5 mg/kg: 25%
[14]
  Activity: 10%
[15]
  concentration: 5 µM
[16]
  Activity: Dose-dependent effect
[17]
  inhibition: Active
[6]
  IC50: 21 nM
[18]
  Activity: Toxic
[19]
  Kp at 6 h: 14
[20]
  Vd: 7 L/kg
[21]
  Activity: 20%
[22]
  inhibition (INH): 62%
[23]
  Cmax: 1.3 µM
[24]
  inhibition in vivo at 5 mg/kg: 56%
[2]
  Activity: Dose-dependent effect
  ED50: 3 mg/kg
[7]
  IC50: 2 nM
[25]
  AUC: 19 µM·h
[8]
  Ratio: 1.5
[26]
  clearance: 15 mL/min/kg
[27]
  concentration: 10 µM
[9]
  IC50: 157 nM
[28]
  inhibition (INH): 75%
[29]
  concentration: 4 µM
[30]
  inhibition (INH): 55%
